One data set deals with Acinetobacter baumannii. Nature of the data set: Antibacterial activity against Acinetobacter baumannii ATCC 19606 assessed as growth inhibition incubated for 18 hrs by resazurin dye based assay. The note with it: ATCC 19606 = CIP 70.34 = JCM 6841, 18 h. It is filed as functional. In short, it runs like this: (§1)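 Overnight cultures were diluted 40-fold in MHB and grown 1.5–2 h at 37 °C to mid-log phase. Cells were added at 5×10^5 CFU/mL final to two-fold compound dilutions (0.008–32 μg/mL final), in duplicate, for 18 h at 37 °C. Resazurin (0.001% final) was added for 2 h and MIC read by eye. Means, n = 2.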
For orientation: Resazurin is reduced to fluorescent resorufin, in cell work by metabolically active cells.

In the next data set the test system is Candida albicans. The data set can be described thus: Antifungal activity against Candida albicans ATCC 90028 assessed as growth inhibition incubated for 36 hrs by resazurin dye based assay. It is filed as functional. The conditions noted are these: ATCC 90028, 36 h. In short, it runs like this:
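Yeast was grown 3 days on YPD agar at 30 °C. Colonies were suspended and diluted in YNB broth to 2.5×10^3 CFU/mL, then added to two-fold compound dilutions (0.008–32 μg/mL final), in duplicate. Plates stood 36 h at 35 °C without shaking. Means, n = 2.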

Data set [1] is described as follows: Cytotoxicity against human HEK293 cells measured after 20 hrs by resazurin dye based fluorescence assay. It counts as cell-based. In a few lines:
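HEK293 cells, 5,000/well in DMEM with 10% FBS, were exposed to compound for 20 h at 37 °C, 5% CO2. Resazurin (100 μM final) was added for 3 h, then fluorescence read at ex 560/em 590. Signal was normalised to tamoxifen (74 μg/mL, 0%) and untreated growth (100%), and CC50 came from dose-response fitting. Top dose 32 μg/mL. Means, n = 2.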

In data set [2] the test system is Pseudomonas aeruginosa. The data set can be described thus: Antibacterial activity against Pseudomonas aeruginosa ATCC 27853 assessed as growth inhibition incubated for 18 hrs by broth dilution method. It counts as functional. The conditions noted are these: ATCC 27853, 18 h. In short, it runs like this: (§2)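 Broth microdilution following CA-SFM recommendations. Inoculum was 10^5 CFU in Mueller-Hinton broth with two-fold serial drug dilutions. Plates were incubated 18 h at 37 °C. MIC was the lowest concentration giving complete inhibition of visible growth. Values are means, n = 3.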

In data set [3] the test system is Staphylococcus intermedius. Nature of the data set: Antibacterial activity against Staphylococcus intermedius 1051997 assessed as growth inhibition incubated for 18 hrs by broth dilution method. It is filed as functional. The note with it: Staphylococcus intermedius, 1051997, 18 h. In a few lines:
as §2
On the technique in general: Broth dilution looks for growth in wells or tubes with falling amounts of substance.

Data set [4] has as its system Pseudomonas aeruginosa. Nature of the data set: Potentiation of doxycycline-induced antibacterial activity against Pseudomonas aeruginosa ATCC 27853 assessed as concentration required to restore 2 ug/ml doxycycline activity measured after 18 hrs. It is filed as functional. In short, it runs like this: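 Inoculum was 5×10^5 CFU in MHB with two-fold serial dilutions of adjuvant plus fixed doxycycline at 2 μg/mL. […] Repeated independently in triplicate.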

A further data set concerns Escherichia coli. The data set can be described thus: Antibacterial activity against Escherichia coli ATCC 25922 assessed as growth inhibition incubated for 18 hrs by broth dilution method. It is filed as functional. The note with it: ATCC 25922, 18 h. In short, it runs like this:
as §2

The next data set deals with Cryptococcus neoformans. The data set can be described thus: Antifungal activity against Cryptococcus neoformans ATCC 208821 assessed as growth inhibition incubated for 36 hrs by resazurin dye based assay. It counts as functional. The note with it: ATCC 208821, 36 h. In a few lines: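 Cryptococcus was grown 3 days on YPD agar at 30 °C, suspended, and diluted in YNB broth to 2.5×10^3 CFU/mL. Cells were exposed to 0.008–32 μg/mL compound (final), in duplicate, for 36 h at 35 °C without shaking. Resazurin (0.006% final) was added for a further 3 h. MIC was read from absorbance at OD570–600. Means, n = 2.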

The subject of a further data set is L6. The data set can be described thus: Cytotoxicity against rat L6 cells measured after 72 hrs by alamar blue assay. It counts as cell-based. The conditions noted are these: L6, 72 h. In a few lines:
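Rat L6 myoblasts, 4×10^4/well in RPMI 1640 with L-glutamine and 10% FBS, received seven 3-fold dilutions (90 to 0.123 μg/mL) for 72 h. Alamar Blue was added for 2 h and fluorescence read at ex 536/em 588 nm. Podophyllotoxin served as reference. Means, n = 2.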

The nature of data set [5]: Hemolytic activity against Sprague-Dawley rat RBC assessed as release of hemoglobin at 50 uM incubated for 1 hr relative to control. It counts as ADME, cell-based, Erythrocyte. The note with it: red blood cells (erythrocytes), read-out: Activity. In a few lines: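 Fresh Sprague-Dawley rat erythrocytes were washed in saline and resuspended at 2% v/v. Cells were incubated with compound in DMSO/PBS for 1 h at 37 °C, then centrifuged at 200 g, and supernatant absorbance read at 540 nm. Results were normalised to DMSO/PBS (0%) and 0.1% Triton X-100 (100%). Single-point testing used 50 μM; HC50 came from 10-point curves. Means of three experiments.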

A further data set has as its system Staphylococcus aureus. Nature of the data set: Antibacterial activity against Staphylococcus aureus ATCC 25923 assessed as growth inhibition incubated for 18 hrs by broth dilution method. It counts as functional. The note with it: ATCC 25923, 18 h. In a few lines:
as §2

The test system of the next data set is Klebsiella pneumoniae. The data set can be described thus: Antibacterial activity against Klebsiella pneumoniae ATCC 700603 assessed as growth inhibition incubated for 18 hrs by resazurin dye based assay. The note with it: Klebsiella pneumoniae, 700603, 18 h. It counts as functional. In a few lines:
as §1

≈ marks a conversion by molar mass, not a printed value. Bounds are passed on as bounds.

Here are results for six compounds from ChEMBL document CHEMBL4311975, “Exploration of the antibiotic potentiating activity of indolglyoxylpolyamines” (Eur J Med Chem, 2019).

Consider `COC(=O)c1ccc2c(C(=O)C(=O)NCCCNCCCCNCCCNC(=O)C(=O)c3c[nH]c4cc(C(=O)OC)ccc34)c[nH]c2c1.O=C(O)C(F)(F)F.O=C(O)C(F)(F)F`, for which the minimal inhibitory concentration (MIC) with Acinetobacter baumannii was > 36 µM; in the data set with Candida albicans, > 36 µM; in the data set on Pseudomonas aeruginosa [2], > 200 µM; in [3], 12.5 µM; with Escherichia coli, > 200 µM; in the data set with Cryptococcus neoformans, 9 µM. In addition, the figures for the MIC in the data set with Staphylococcus aureus and with Klebsiella pneumoniae were > 200 µM and > 36 µM, respectively. Also, the CC50 at 20 h in data set [1] was > 36 µM. In addition, the Activity in the data set on Pseudomonas aeruginosa [4] was determined as 25 µM. Further, the IC50 in the data set on L6 was 63.6 µM. In addition, the hemolysis at 1 h, 50 µM in data set [5] came to 0.6%.

As for `O=C(NCCCNCCCCNCCCNC(=O)C(=O)c1c[nH]c2cc(F)ccc12)C(=O)c1c[nH]c2cc(F)ccc12.O=C(O)C(F)(F)F.O=C(O)C(F)(F)F`, the MIC is > 39.6 µM in the data set with Acinetobacter baumannii; > 39.6 µM in the data set on Candida albicans; > 200 µM in the data set with Pseudomonas aeruginosa [2]; > 200 µM in data set [3]; > 200 µM in the data set on Escherichia coli; 19.8 µM in the data set on Cryptococcus neoformans. Also, the minimum inhibitory concentration (MIC) was 100 µM in the data set with Staphylococcus aureus and > 39.6 µM in the data set on Klebsiella pneumoniae. Besides, the CC50 at 20 h in data set [1] turned out to be 12.5 µM. Also, the Activity in the data set with Pseudomonas aeruginosa [4] was 25 µM. Further, the IC50 in the data set on L6 is 69.1 µM. For the same compound, in [5], the hemolysis at 1 h, 50 µM was 0.3%.

On to `COc1ccc2[nH]cc(C(=O)C(=O)NCCCNCCCCNCCCNC(=O)C(=O)c3c[nH]c4ccc(OC)cc34)c2c1`, for which the MIC in the data set with Acinetobacter baumannii is > 38.4 µM; in the data set on Candida albicans it was > 38.4 µM; in the data set with Pseudomonas aeruginosa [2] it was > 200 µM; in [3] it was 50 µM (≈ 30.2 µg/mL); in the data set on Escherichia coli, > 200 µM; in the data set with Cryptococcus neoformans it was 19.2 µM (≈ 11.6 µg/mL). For the same compound, the MIC with Staphylococcus aureus was 100 µM (≈ 60.5 µg/mL); in the data set on Klebsiella pneumoniae, > 38.4 µM. For the same compound, the CC50 at 20 h in data set [1] was > 38.4 µM. In the data set with Pseudomonas aeruginosa [4], the Activity worked out at 12.5 µM. In the data set with L6, this compound registered an IC50 of 56 µM. The hemolysis at 1 h, 50 µM in data set [5] was 0%.

With `COC(=O)c1ccc2[nH]cc(C(=O)C(=O)NCCCNCCCCNCCCNC(=O)C(=O)c3c[nH]c4ccc(C(=O)OC)cc34)c2c1.O=C(O)C(F)(F)F.O=C(O)C(F)(F)F`, the MIC in the data set on Acinetobacter baumannii was > 36 µM; with Candida albicans it was > 36 µM; in the data set on Pseudomonas aeruginosa [2] it was 200 µM; in data set [3], 6.25 µM; in the data set on Escherichia coli, 200 µM; in the data set on Cryptococcus neoformans, > 36 µM. Also, the MIC with Staphylococcus aureus is 100 µM; in the data set on Klebsiella pneumoniae it was > 36 µM. Besides, in data set [1], the half-maximal cytotoxic concentration (CC50) at 20 h is > 36 µM. In addition, the Activity with Pseudomonas aeruginosa [4] was determined as 25 µM. The IC50 with L6 worked out at 41.8 µM. Further, the hemolysis at 1 h, 50 µM in [5] turned out to be 0%.

With `O=C(NCCCNCCCCNCCCNC(=O)C(=O)c1c[nH]c2cc(Cl)ccc12)C(=O)c1c[nH]c2cc(Cl)ccc12.O=C(O)C(F)(F)F.O=C(O)C(F)(F)F`, the MIC was determined as 38.1 µM in the data set with Acinetobacter baumannii; 38.1 µM in the data set on Candida albicans; 100 µM with Pseudomonas aeruginosa [2]; 3.12 µM in data set [3]; 50 µM with Escherichia coli; 4.8 µM in the data set on Cryptococcus neoformans. Besides, the figures for the MIC in the data set on Staphylococcus aureus and with Klebsiella pneumoniae were 6.25 µM and 38.1 µM, respectively. Further, in data set [1], half-maximal cytotoxicity (CC50 at 20 h) was put at 19.1 µM. Also, the Activity with Pseudomonas aeruginosa [4] amounted to 6.25 µM. In addition, inhibition in the data set with L6 was half-maximal at 33.2 µM (IC50). The hemolysis at 1 h, 50 µM in data set [5] is 11.6%.

As to `Cc1cccc2c(C(=O)C(=O)NCCCNCCCCNCCCNC(=O)C(=O)c3c[nH]c4c(C)cccc34)c[nH]c12.O=C(O)C(F)(F)F.O=C(O)C(F)(F)F`, the MIC with Acinetobacter baumannii was > 40 µM; in the data set on Candida albicans, > 40 µM; in the data set on Pseudomonas aeruginosa [2], > 200 µM; in [3], 12.5 µM; in the data set on Escherichia coli, > 200 µM; in the data set on Cryptococcus neoformans, 10 µM. The figures for the MIC with Staphylococcus aureus and in the data set on Klebsiella pneumoniae were 25 µM and > 40 µM, respectively. In data set [1], the cytotoxic concentration (CC50) at 20 h was > 40 µM. The Activity in the data set with Pseudomonas aeruginosa [4] is 6.25 µM. Also, inhibition in the data set with L6 was half-maximal at 59.6 µM (IC50). Also, in [5], the hemolysis at 1 h, 50 µM was 0.1%.

As a reminder, the MIC is the lowest concentration found to suppress growth. The CC50 is the concentration that lowers cell viability or growth by half. Lower therefore signals harm at low concentration. One may read the IC50 as the point on the concentration scale where inhibition reaches its midpoint. Read a high IC50 as weaker potency.
